Entries after “also recorded” stand apart in the source; their conditions may differ. Where two headings read alike, the source gives them in different places.
Tests used:
[1] = target: T1, uPAR (Homo sapiens, UniProt Q03405); assay: Fluorescence polarization; assay type: binding
[2] = target: T1, uPAR; assay: Direct binding of IPR-456 to uPAR by FP; details: 10 μM GFD
[3] = target: uPAR·uPA interaction (uPAR binding to uPAATF) (Homo sapiens, UniProt Q03405); assay: Microtiter-based ELISA, uPAR binding to immobilized uPAATF; details: for concentration-dependent inhibition of uPAR binding to uPAATF (ELISA): serial dilutions; for activity in the ELISA at single concentration: 50 μM
Chain of uPAR·uPA interaction (uPAR binding to uPAATF) (Q03405 23-299): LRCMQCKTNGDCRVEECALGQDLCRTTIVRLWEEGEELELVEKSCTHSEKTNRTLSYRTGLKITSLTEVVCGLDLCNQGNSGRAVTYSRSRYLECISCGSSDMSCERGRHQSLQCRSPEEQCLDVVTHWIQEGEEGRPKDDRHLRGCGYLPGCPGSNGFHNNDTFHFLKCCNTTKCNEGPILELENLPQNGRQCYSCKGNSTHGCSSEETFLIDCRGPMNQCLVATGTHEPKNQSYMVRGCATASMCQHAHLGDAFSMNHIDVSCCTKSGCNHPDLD
How it was run: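 Microtiter wells coated with uPAATF (purified by SP Sepharose […] exchange). Blocking used a 1:1 mix of Superblock in PBS with 0.04 M NaH₂PO₄/0.3 M NaCl buffer. uPAR binding was tested against serial dilutions of test compound. After incubation and washes, bound uPAR was detected with biotinylated antibody uPA1310 in 1% BSA/PBS for 1–2 h.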

[4] = target: uPA binding to uPAR of MDA-MB-231 tumor cells (Homo sapiens, UniProt Q03405); assay: Immunofluorescence imaging of cell surface uPA and uPAR; assay type: cell-based
Chain of uPA binding to uPAR of MDA-MB-231 tumor cells (Q03405 23-305 limits assumed): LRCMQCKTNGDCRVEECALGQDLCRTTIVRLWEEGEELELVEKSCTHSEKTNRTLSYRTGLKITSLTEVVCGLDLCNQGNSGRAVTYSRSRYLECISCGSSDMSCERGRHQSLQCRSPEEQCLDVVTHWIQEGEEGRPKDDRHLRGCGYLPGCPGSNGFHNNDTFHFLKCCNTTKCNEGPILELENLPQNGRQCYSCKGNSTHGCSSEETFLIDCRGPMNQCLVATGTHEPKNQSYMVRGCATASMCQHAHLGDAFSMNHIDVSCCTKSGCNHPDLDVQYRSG

[5] = tested on: MDA-MB-231 cells; assay: Invasion assay; assay type: cell-based, human; details: for number of cells able to invade through the membrane: MDA-MB-231, increasing concentration
How it was run: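 Insert undersides were coated overnight at 4°C with 30 ng μl⁻¹ fibronectin, and filters were equilibrated 2 h in serum-free medium. Cells serum-starved 4 h were seeded at 5×10⁴ in 0.1% FBS medium with compound in the upper chamber, with 10% FBS medium plus compound or DMSO below. After 16 h at 37°C, 5% CO₂, filters were methanol-fixed and hematoxylin-stained. Invaded cells were counted in ten 200× fields.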

[6] = tested on: MDA-MB-231 cells lacking uPAR; assay: Invasion assay with siRNA knockdown of uPAR; assay type: cell-based, human; details: MDA-MB-231 with siRNA knockdown of uPAR
How it was run: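 Cells were transfected with uPAR siRNA, control siRNA or transfection reagent alone. After 48 h, knockdown was checked by immunoblot: 20 µg lysate on 12% SDS-PAGE, anti-uPAR probe, actin as loading control. Invasion without or with test compound then used fibronectin-coated transwells, with 0.1% FBS medium above and 10% FBS below, for 16 h at 37°C. Invaded cells were counted.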

[7] = tested on: MDA-MB-231 cells; assay: Cytotoxicity / cell proliferation; assay type: cell-based, human
How it was run: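 MDA-MB-231 cells were exposed to test compound at the same concentrations and for the same incubation time as the transwell motility assay. MTT was added 2 h before measurement.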

[8] = tested on: MDA-MB-231 cells; assay: Transwell; assay type: cell-based, human
How it was run: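 Wells were fibronectin-coated (30 ng μL⁻¹, 4°C overnight). Cells serum-starved 4 h were seeded at 5×10⁴ in 0.1% FBS medium with compound or DMSO in the upper chamber, with 10% FBS RPMI-1640 plus compound or 1% DMSO below, for 8 h at 37°C. Non-migrated cells were scraped off; filters were methanol-fixed 30 min and hematoxylin-stained 1 h. Cells in ten 200× fields were counted and averaged over three independent experiments.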

[9] = tested on: MDA-MB-231 cells; assay: Wound healing assay; assay type: cell-based, human; details: MDA-MB-231, 16 h
How it was run: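 Confluent MDA-MB-231 monolayers were scratched with a pipette tip, washed, and cultured in complete medium containing test compound. The gap between wound edges was measured in three random regions immediately after wounding and at 16 h.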

[10] = tested on: MDA-MB-231 cells; assay: Adhesion assay; assay type: cell-based, human
How it was run: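 Wells coated overnight at 4°C with fibronectin (15 ng μl⁻¹) or vitronectin, then blocked 1 h with 0.5% BSA/PBS. Cells were serum-starved 3 h, trypsinized, and held at 2.5×10⁵ cells ml⁻¹ in 0.1% FBS DMEM with test compound or DMSO for 90 min at 37°C. After three PBS washes, remaining adherent cells were quantified by MTT.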

[11] = target: uPAR·uPA interaction (suPAR277 and uPAATF) (Homo sapiens, UniProt Q03405); assay: Surface plasmon resonance; assay type: binding; details: for SPR response with increasing concentration of compound: 5 to 100 μM
Chain of uPAR·uPA interaction (suPAR277 and uPAATF) (Q03405 23-299): as the sequence (Q03405 23-299) above
How it was run: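 uPA amino-terminal fragment was amine-coupled to a CM5 chip at about 100 RU. Soluble uPAR (residues 1–277, expressed in Drosophila S2 cells) was injected with or without test compound (5–100 μM final, 5% DMSO) in HBS-EP plus 5% DMSO. Flow was 20 μL min⁻¹, with 180 s association and 90 s dissociation, and 5 mM HCl regeneration. DMSO-only protein controls were interleaved. IC50 was estimated from the plots.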

[12] = read-out: IC50, inhibition of uPAATF binding to uPAR (ELISA)

T1 sequence (Q03405 23-299): as above

CC1CC(C)CN(c2cc(Nc3ccccc3C(=O)O)c3c4c(onc24)-c2ccccc2C3=O)C1 (stereo not shown) [IPR-456, 2-((3-(3,5-Dimethylpiperidin-1-yl)-6-oxo-6H-anthra[1,9-cd]isoxazol-5-yl)amino)benzoic acid]
Ki [1]: 0.14 µM | concentration-dependent displacement of GFD-FAM ([1]; 0.78 μM to 100 μM): displace GFD-FAM in a concentration-dependent manner | inhibition / binding in initial FP screen ([1]; single concentration of 50 μM): highest inhibition | change of polarization with increasing uPAR in the presence of GFD [2]: no increase in the polarization was detected | concentration-dependent inhibition of uPAR binding to uPAATF (ELISA) [3]: complete concentration-dependent inhibition | IC50 [4]: 8 µM | uPAR immunostaining at the cell surface ([4]; MDA-MB-231): no change in the immunostaining pattern of uPAR | uPA staining at the cell surface ([4]; MDA-MB-231, compound added 30 min prior to immunostaining): significant concentration-dependent reduction of uPA staining | inhibition of invasion ([5]; MDA-MB-231): about 60% | number of cells able to invade through the membrane [5]: concentration-dependent reduction | effect on invasion of cells lacking uPAR [6]: no effect on invasion | toxicity within the timeframe of the invasion experiment ([7]; MDA-MB-231, 200 μM): minimal toxicity | toxicity within the timeframe of the invasion experiment ([7]; MDA-MB-231, up to 100 μM): no toxicity | cytotoxicity in the migration assays ([7]; same concentrations and incubation time as migration assays): Neither assay exhibited any cell cytotoxicity | effect on migration (Boyden chamber) [8]: blocked migration very weakly | effect on migration (wound healing) [9]: little effect on migration | effect on cell adhesion ([10]; fibronectin-coated wells): no effect on cell adhesion | effect on cell adhesion ([10]; vitronectin-coated wells): no effect on cell adhesion

CC1CC(C)CN(c2cc(NCCC(=O)O)c3c4c(onc24)-c2ccccc2C3=O)C1 (stereo not shown) [IPR-763]
activity in the ELISA at single concentration [3]: strong activity | IC50 [3, 12]: 20 µM | concentration-dependent inhibition of uPAR binding to uPAATF (ELISA) [3]: concentration-dependent inhibition | IC50 estimated from SPR plots, compared with ELISA [11]: nearly identical to those observed in the ELISA | SPR response with increasing concentration of compound [11]: concentration-dependent decrease in the response

O=C(O)c1cccc(Nc2cc(N3CCCCCC3)c3noc4c3c2C(=O)c2ccccc2-4)c1 [IPR-803, 3-((3-(Azepan-1-yl)-6-oxo-6H-anthra[1,9-cd]isoxazol-5-yl)amino)benzoic acid]
IC50 [3]: 10 µM | activity in the ELISA at single concentration [3]: strong activity | concentration-dependent inhibition of uPAR binding to uPAATF (ELISA) [3]: concentration-dependent inhibition | IC50 [11]: 10 µM | IC50 estimated from SPR plots, compared with ELISA [11]: nearly identical to those observed in the ELISA | SPR response with increasing concentration of compound [11]: concentration-dependent decrease in the response | number of cells able to invade through the membrane [5]: concentration-dependent reduction | effect on cell proliferation / cytotoxicity ([7]; MDA-MB-231, increasing concentration): concentration dependent inhibition of MDA-MB-231 cell proliferation; also recorded: some cytotoxicity

CC1CCN(c2cc(Nc3ccc(C(=O)O)cc3)c3c4c(onc24)-c2ccccc2C3=O)CC1 [IPR-808]
activity in the ELISA at single concentration [3]: strong activity | IC50 [3, 12]: 30 µM | concentration-dependent inhibition of uPAR binding to uPAATF (ELISA) [3]: concentration-dependent inhibition

Source: paper PMC3220747 (ACS chemical biology, 2011)
